Assay results reported in the EternaBench riboswitch data.

System: MS2 coat protein
Experiment: apparent Kd, MS2 coat protein; higher = weaker binding; RNA-MaP array; FMN 200 µM where present
Summary of the method: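 Designs were transcribed by stalled E. coli RNA polymerase on Illumina sequencing-chip clusters. They were titrated with SNAP-549-labelled MS2 coat protein from 0.7 or 1.5 nM, doubling to 3 µM, in 100 mM Tris-HCl pH 7.5, 80 mM KCl, 4 mM MgCl2, BSA, DTT, yeast tRNA and Tween-20, without and then with constant ligand. The apparent Kd is the median of filtered per-cluster fits after normalisation of green signal to red-channel RNA signal and control-cluster median Fmax.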

[1] = designed as: OFF switch for flavin mononucleotide, no ligand
[2] = ligand present: flavin mononucleotide, designed as: OFF switch for flavin mononucleotide
[3] = designed as: ON switch for flavin mononucleotide, no ligand
[4] = ligand present: flavin mononucleotide, designed as: ON switch for flavin mononucleotide

| Sequence | apparent Kd [1] | apparent Kd [2] | apparent Kd [3] | apparent Kd [4] |
| --- | --- | --- | --- | --- |
| CUUCUGUGAGGAUAUGUUAGCUCCCAGCAAGUCGCUGAGAGACAGAAGGCACAUGAGGAUCACCCAUGUGGGCG | 35.1 nM | 177 nM | – | – |
| GUAGCUAUCGGAGGAUAUCCUUAGCGGAAACGCACAUGAGGAUCACCCAUGUAAAUAAAUAAUUGGGAGAAGGCCGAUAGCUAC | – | – | 107 nM | 16.8 nM |
| GGAUCUUGGGUCAGGAUAUGCUGAUAUUUUUGUCAGCAGAAGGGACAUGAGGAUCACCCAUGUGCUUGGUUUUG | 11.2 nM | 21.8 nM | – | – |
| CGCUAAGAUGGGUCUAAUGGACCACAGGAUAUGCUUGUACAUGAGGAUCACCCAUGUAAUAUUGUGCAGAAGGGUGGAUUCGCG | – | – | 66.5 nM | 10.8 nM |
| ACAUGAGGAUCACCCAUGUAUACAUAGGAUAUUGGUGAUCAGGGAUGUUUUACAGGAUAUGUCUGCGAGAAGGAUGCAAGUACU | – | – | 178 nM | 94.7 nM |
| GGUAAGAUGCAGAAGGUGUUAGCUAGAGCUACGACAUGAGGAUCACCCAUGUACUAGAAACAGUACAAGGAUAUGCAUCUUACG | – | – | 19.1 nM | 6.5 nM |
| UUAUUAUAUGUAGGAUAUGCGUAUUAUUGUUAUGCAGAAGGACAUGAGGAUCACCCAUGUAUAUUAUUGUUGUAUAUUAUAUAU | 23.5 nM | 43 nM | – | – |
| GGUUCGGGAGGAUAUGUUUUUUUUUACAUGAGGAUCACCCAUGUUUUUGUGUUUUUUUUCAUAGAAGGUUUGGGCC | 39 nM | 39.3 nM | – | – |
| AUCAGCUCGACAGGAUAUACGUCACUGCGUCAGCAGUGUGGUAAGAUCACAUGAGGAUCACCCAUGUAGAAGGGACGAGCUGAU | 12.1 nM | 56.2 nM | – | – |
| GCCAUCACAUGAGGAUAUGCUCGGGUUUCCCGAGCAGAAGGCAUGUCAUAAGACAUGAGGAUCACCCAUGUAGGUAAGAUGGCA | – | – | 292 nM | 13.6 nM |
| AAGAAGUCAGGAUAUGCAUGGCGGGACUUGCGUCGUGGCGUGCAGAAGGGACAUGAGGAUCACCCAUGUAAAGC | 49.8 nM | 42.4 nM | – | – |
| UCUAUGCAGACCCUUAUAAAACAUGAGGAUCACCCAUGUGAGAGAAGGGCCUAACGGCAGAGAAGGCAGGAUAUCUUAUGAUGG | 7.46 nM | 12.9 nM | – | – |
| CUCCUGCGAGGAUAUACAUAGUGACGUCUGUUUGGUCUUAAACAUGAGGAUCACCCAUGUAGAAGGUGCGUCAC | 17.5 nM | 16.9 nM | – | – |
| AAAACACAUGAGGAUCACCCAUGUAUCUGGACCAUAGGAUAUCCGCACCCACUAGGGCGUGGAGAAGGGUGAGCCC | – | – | 170 nM | 194 nM |
| UUAUUACAUGAGGAUCACCCAUGUUUAGUGGUGACAGGAUAUACGAAAAAAAAAAAAAAAGUAGAAGGGUCUUAUU | – | – | 503 nM | 742 nM |
| CCAUGCAGUGUGAGGAUAUGCUGGUCCUUGGAUCAGCAGAAGGCACAUGAGGAUCACCCAUGUGAAUAGCGUGG | 44.6 nM | 356 nM | – | – |
| CCUCCCUGAGGAUAUCCACCCUCAUACAUGAGGAUCACCCAUGUUCAACCCUGGGUUCCCGGAGAAGGCAGCCUCC | 706 nM | 650 nM | – | – |
| UUAUCUAUGUAAGGAUAUAGAUGAUAUACGCAUCCGACAUGAGGAUCACCCAUGUUAUAUUUUGUCUAGAAGGUACAUUGUCGG | – | – | 204 nM | 179 nM |
| UUGAACGUCGUAGGAUAUGUAGGAUAUUCCUACAUGAGGAUCACCCAUGUUGACAUGGAAGAAGGACAGAAGGACGAUGUCCAU | – | – | 567 nM | 7.77 nM |
| GUAAAUCAUGUAGGAUAUGCAUGGCGAAGCUACGCAGAAGGACAUGAGGAUCACCCAUGUUCUGGCUACCGGAUACGGUGGCAA | 21.1 nM | 87.6 nM | – | – |
| AAGUUUUUACAAGGAUAUCAAUUUUAUCUUAAUUCAACAUGAGGAUCACCCAUGUAACAAUGGAGUGAGAAGGUGUAAUGGCUU | – | – | 617 nM | 234 nM |
| GACUCGAAUGUAGGAUAUGCUGAGGAAUACUCAGCAGAAGGACAUGAGGAUCACCCAUGUAAAUGAGUGAAUAAUAAACGAGUC | 1410 nM | 197 nM | – | – |
| UGUCGGAGCAGAGGAUAUUACAUGAGGAUCACCCAUGUAUGAACCAAUAGCUGCAAACAGCAAUGUAAGAAGGCUGCUCCGACA | 12.4 nM | 162 nM | – | – |
| CGAUCUUCAGUCAGGAUAUGCUGGCACGAAGAGUUGUAGAAGGGACAUGAGGAUCACCCAUGUCGGACGUUGUA | 19 nM | 17.4 nM | – | – |
| UCAUCAACGGGCGGGUCGGUUGGACAUGAGGAUCACCCAUGUAGAAGGACCGGUGGGCUCCGGCGGUAGGAUAUACAUUUGGUG | 8.14 nM | 13.3 nM | – | – |
| CGCUACGUUUCGUAGCAGCUAGGUGAGGAUAUUCAAUUUUUCACAUGAGGAUCACCCAUGUAUGUGAAGAAGGCGCCUAGAAAC | – | – | 10.8 nM | 4.81 nM |
| CUAUUGUGAGGAUAUCAGUAGUAGAACAAUAGUACUACUACUGAGAAGGCACAUGAGGAUCACCCAUGUUCCUC | 61.1 nM | 406 nM | – | – |
| CAUCUACAGGGAGGAUAUACAUGAGGAUCACCCAUGUCAUCAUACGAUCUUUCUUUUGUAUGAGUGUAGAAGGCCCAACUACCA | 15.2 nM | 15.2 nM | – | – |

| Sequence | apparent Kd [1] | apparent Kd [2] | apparent Kd [3] | apparent Kd [4] |
| --- | --- | --- | --- | --- |
| AAUUUAAUACAUGAGGAUCACCCAUGUAAAUUAAUUAAGAUCAAGGAUAUCAGCUCGAAUAGAGCUGAGAAGGUGAUCACAUGU | – | – | 351 nM | 86.5 nM |
| CCGAGGCUAGGAUAUUGACGAUAAUACAUGAGGAUCACCCAUGUGAGUCGUGUAUGCGCGCAAGAAGGAGUAAUAA | 14 nM | 17.6 nM | – | – |
| UGUAUGGACAGAGGAUAUACCGAUAGGAUCUACUAUCGAAUAAUCCUCACAUGAGGAUCACCCAUGUAGAAGGCUGUCCAUACU | 21.2 nM | 142 nM | – | – |
| UGUUGUAUUACAGGAUAUCUAGUAUAUUUAUUUAGAGAAGGGUAUUCACAUGAGGAUCACCCAUGUAUAUACGAGGAAGUUGUG | – | – | 41.1 nM | 40.2 nM |
| CGAUGACAAAGUCAUCGAUAACGAACAUGAGGAUCACCCAUGUAGGAUAUGCUACUCAAAGAGUAGCAGAAGGACAUGUGUCUU | 31.7 nM | 154 nM | – | – |
| UAAAUCGGAGGAUAUACAUGAGGAUCACCCAUGUAAUCGCGUUGGCAUCGGUGGGUUAGUAGAAGGCUGUAAAU | 30.5 nM | 45.3 nM | – | – |
| UUACUACAUGAGGAUCACCCAUGUCAGGAUAUUGUCUAUACUUUGGAAUAUGUGUCGAUAAGAAGGGACUAUAU | 18.9 nM | 21.5 nM | – | – |
| UUAAUAGUAGGAUAUACAUGAGGAUCACCCAUGUAGCAACUACACAAAGGAACCUGAUGUAGAAGGACUCCCAA | 14.4 nM | 14.5 nM | – | – |
| GAGAAGAGGGAAGGAUAUACAUGAGGAUCACCCAUGUAGAUAGGUAAAAUAGGAAGAAGAAGAAUGUAGAAGGUCCGGUUUGUU | 15.2 nM | 15.9 nM | – | – |
| GACUGAUUGUAGAAGGUACUUGAAAAUAUAUAAUAUCUCAUGUGACAUGAGGAUCACCCAUGUAGUAAGGAUAUACAUAUCACA | – | – | 17.7 nM | 17.9 nM |
| AUACAUGAGGAUCACCCAUGUUACUGGGUCUUUUUAGAACGUAGAAGGAUGUUUUUAUAAAUAACAUAGGAUAUACAAUAUUGU | 59.6 nM | 49.9 nM | – | – |
| GGAUGACACAGUCAUCCAAUACGAACAUGAGGAUCACCCAUGUAGGAUAUGCUACUCAAAGAGUAGCAGAAGGACAUGUGCCUU | 39.1 nM | 257 nM | – | – |
| AAAAAACAUGAGGAUCACCCAUGUGAGGAUAUCAGUAUUCAGUCCUCGGAUUGAGUACUGAGAAGGCACAUAAA | 51.5 nM | 94.2 nM | – | – |
| CCUUUGAAGAUCCUAGUUUUCGACAUGAGGAUCACCCAUGUGCAGGAUAUCGUGCCAGUGAUGUGCGAGAAGGGCAGUCUCUGC | 110 nM | 112 nM | – | – |
| UCGAUGCUAGGAUAUACGUAUAAAACCACCGUAGAGUCCUCACAUGAGGAUCACCCAUGUAGAAGGAGCAUCUA | 17.3 nM | 23.4 nM | – | – |
| GGUUAUUGCAAGGAUAUGCUAUUAUUUUAUUUUGCAGAAGGUGCAACAUGAGGAUCACCCAUGUUGGAGGGUUU | 21.5 nM | 41.1 nM | – | – |
| ACCACGUCAGCGAUAUGAUCGAGAGAUCAUGUCGCUGAAUUUAGAAGGACAUGAGGAUCACCCAUGUAGGAUAUGGGUCGUGGA | – | – | 39.1 nM | 11.8 nM |
| AAAAAGGCAGGAUAUACAUGAGGAUCACCCAUGUUAAAAAAAAAAAAAAAAAAAAAGUGUAGAAGGGCCAAAAA | 55.6 nM | 55 nM | – | – |
| GACACUAUGUUUGUCAGAUAGAGAGAGGAUAUGGGUCAUGAGACAUGAGGAUCACCCAUGUAUAAUCAGAAGGCUCGAGUACGA | – | – | 19.1 nM | 13.7 nM |
| CCCGUGUGUUAAGGAUAUGGCAGGCGCGUUGAACCAGAAGGUAGCACAUGAGGAUCACCCAUGUGAAUGCUCACGAAUCGAGCG | 31.3 nM | 26.8 nM | – | – |
| GGUACUCAAAGAGUACCAAUACGAACAUGAGGAUCACCCAUGUAGGAUAUGCUAAAACCGGAGUAGCAGAAGGACAUGUGCCUA | 15.3 nM | 66.6 nM | – | – |
| AAACGCGUAGGAUAUACAUGAGGAUCACCCAUGUAUUGGGCUGUUGAUCUUCCUAAGGGUAGAAGGACGGGCAC | 68.1 nM | 119 nM | – | – |
| GCUAGUCAUGUCAGGAUAUGCAGUUCCUUGGAACUGCAGAAGGGACAUGAGGAUCACCCAUGUGCCUAGCUAGC | 41.1 nM | 357 nM | – | – |
| GCCAUCACAUGAGGAUAUGCUCCCGUUUCGGGAGCAGAAGGCAUGUCAUCAGACAUGAGGAUCACCCAUGUAGUUAAGAUGGCA | – | – | 361 nM | 15.1 nM |
| UAUAUAUAGUAAGGAUAUGUAAUUAUUUUAUAAACAGAAGGUACUGACAUGAGGAUCACCCAUGUUUUAGUGUGGGCAUGUAGA | 87.7 nM | 139 nM | – | – |
| AUCAGCUCGUCAGGAUAUACGUCACUGCGUCAACAGUGUGGUAAGAUCACAUGAGGAUCACCCAUGUAGAAGGGACGAGCUGAU | 14.6 nM | 266 nM | – | – |
| UGUAUGGACAGAGGAUAUGCCGAUAGGCUCUACUAUCGAAGAAUCCUCACAUGAGGAUCACCCAUGUAGAAGGCUGUCCAUACU | 18.1 nM | 41.3 nM | – | – |
